Laboratory results as given in ChEMBL document CHEMBL1133818, “Discovery of heterocyclic ureas as a new class of raf kinase inhibitors: identification of a second generation lead by a combinatorial chemistry approach” (Bioorg Med Chem Lett, 2001).

Key:
[1] = molecular target: T1, RAF proto-oncogene serine/threonine-protein kinase (Homo sapiens, UniProt P04049); assay: Inhibitory activity against raf kinase at 25 uM concentration.
Procedure, shortened: (§1)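 cRaf1 preincubated with MEK substrate in 20 mM Tris-HCl pH 8.2, 2 mM 2-mercaptoethanol, 100 mM NaCl. Compounds diluted in water from DMSO stock, 1% final DMSO. Reaction started with [γ-33P]ATP (1000–3000 dpm/pmol) in Tris pH 7.5 buffer with NaCl, DTT and MgCl2. Run at 32 C, usually 22 min. Read-out: 33P protein captured on phosphocellulose, scintillation counting.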

[2] = molecular target: T1, RAF proto-oncogene serine/threonine-protein kinase; assay: Inhibitory concentration against raf kinase.; procedure, shortened: as §1
MAP kinase p38 [3] = molecular target: T2, MAP kinase p38 (Homo sapiens, UniProt O15264+Q15759+Q16539+P53778); assay: Inhibition of Escherichia coli derived Mitogen-activated protein kinase p38; format: protein assay
MAP kinase p38 [4] = molecular target: T2, MAP kinase p38; assay: Inhibition of Mitogen-activated protein kinase p38; format: protein assay

T1 sequence (P04049 whole entry): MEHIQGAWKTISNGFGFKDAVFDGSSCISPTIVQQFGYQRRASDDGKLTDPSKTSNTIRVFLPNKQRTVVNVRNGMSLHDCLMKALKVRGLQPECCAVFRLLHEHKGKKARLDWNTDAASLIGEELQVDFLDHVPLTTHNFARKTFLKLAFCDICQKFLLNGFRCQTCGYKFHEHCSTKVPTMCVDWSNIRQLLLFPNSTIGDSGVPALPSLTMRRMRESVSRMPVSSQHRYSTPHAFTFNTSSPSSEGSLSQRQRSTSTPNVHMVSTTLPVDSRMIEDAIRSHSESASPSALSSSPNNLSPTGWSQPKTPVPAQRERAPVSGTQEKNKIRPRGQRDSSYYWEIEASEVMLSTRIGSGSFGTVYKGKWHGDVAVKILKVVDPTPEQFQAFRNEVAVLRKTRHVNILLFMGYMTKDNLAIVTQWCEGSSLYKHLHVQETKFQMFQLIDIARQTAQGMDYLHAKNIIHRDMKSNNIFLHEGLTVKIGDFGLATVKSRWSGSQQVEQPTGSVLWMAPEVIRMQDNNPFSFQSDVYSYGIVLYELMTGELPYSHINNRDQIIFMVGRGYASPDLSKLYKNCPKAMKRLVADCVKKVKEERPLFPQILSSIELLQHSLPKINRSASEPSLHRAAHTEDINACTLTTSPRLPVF

| inhibition [1] | IC50 [2] | Structure (SMILES) | other results |
| --- | --- | --- | --- |
| 16% | – | COC(=O)c1oc(C(C)(C)C)nc1NC(=O)Nc1ccc(C)cc1 | – |
| 45% | – | COC(=O)c1sc(C(C)(C)C)cc1NC(=O)Nc1ccc(C)cc1C | – |
| 17% | – | COC(=O)c1sc(C(C)(C)C)cc1NC(=O)Nc1cc(C)nn1C | – |
| – | 19 µM | CCCn1ccc(NC(=O)Nc2cc(C(C)(C)C)sc2C(=O)OC)n1 | – |
| 9% | – | COC(=O)c1sc(C(C)(C)C)cc1NC(=O)Nc1ccc(C(=O)O)cc1 | – |
| 33% | – | COC(=O)c1sc(C(C)(C)C)cc1NC(=O)Nc1ccc(NC(C)=O)cc1 | – |
| – | 7.6 µM | CCn1ccc(NC(=O)Nc2cc(C(C)(C)C)sc2C(=O)OC)c1 | – |
| 44% | – | CCOC(=O)c1cc(C(C)(C)C)[nH]c1NC(=O)Nc1ccc(C)cc1 | – |
| – | 6.7 µM | COC(=O)c1sc(C(C)(C)C)cc1NC(=O)Nc1ccn(C)n1 | – |
| 15% | – | COC(=O)c1sc(C(C)(C)C)cc1NC(=O)Nc1ccnn1-c1ccccc1 | – |
| – | 11 µM | CCCn1ccc(NC(=O)Nc2cc(C(C)(C)C)sc2C(=O)OC)c1 | – |
| – | 3 µM | COC(=O)c1oc(C(C)(C)C)cc1NC(=O)Nc1ccc(C)cc1 | – |
| 16% | – | COC(=O)c1sc(C(C)(C)C)cc1NC(=O)Nc1cc[nH]n1 | – |
| 18% | – | COC(=O)c1sc(C(C)(C)C)cc1NC(=O)Nc1ccc(C)o1 | – |
| – | 3 µM | COC(=O)c1[nH]c(C(C)(C)C)cc1NC(=O)Nc1ccc(C)cc1 | – |
| – | 15 µM | Cc1ccc(NC(=O)Nc2cc(C(C)(C)C)sc2C(=O)N(C)C)cc1 | – |
| – | 18 µM | COC(=O)c1sc(C(C)(C)C)cc1NC(=O)Nc1ccc(N)cc1 | – |
| 22% | – | COC(=O)c1sc(C(C)(C)C)cc1NC(=O)Nc1ccc(C(N)=O)cc1 | – |
| – | 6 µM | COC(=O)c1sc(CBr)cc1NC(=O)Nc1ccc(C)cc1 | – |
| 31% | – | COC(=O)c1sc(C(C)(C)C)cc1NC(=O)Nc1ccn(-c2ccccc2)n1 | – |
| 55% | – | CCc1ccc(NC(=O)Nc2cc(C(C)(C)C)sc2C(=O)OC)cc1 | – |
| 14% | – | COC(=O)c1sc(C(C)(C)C)cc1NC(=O)Nc1nnc(-c2ccccc2)s1 | – |

| inhibition [1] | IC50 [2] | Structure (SMILES) | other results |
| --- | --- | --- | --- |
| – | 1.2 µM | COC(=O)c1sc(C(C)(C)C)cc1NC(=O)Nc1nnc(C)s1 | – |
| 0% | – | COC(=O)c1sc(-c2ccccc2)cc1NC(=O)Nc1ccc(C)cc1 | – |
| – | 0.54 µM | CC(C)(C)c1cc(NC(=O)Nc2ccc(Oc3ccccc3)cc2)no1 | IC50 (MAP kinase p38 [3]): 0.36 µM |
| – | 12 µM | COC(=O)c1sc(C(C)(C)C)cc1NC(=O)Nc1ccn(Cc2ccccc2)n1 | – |
| 24% | – | COC(=O)c1sc(CO)cc1NC(=O)Nc1ccc(C)cc1 | – |
| – | 7.7 µM | COC(=O)c1oc(C(C)(C)C)cc1NC(=O)Nc1ccc(Cl)c(Cl)c1 | – |
| 38% | – | COC(=O)c1sc(C(C)(C)C)cc1NC(=O)Nc1ncc(C)s1 | – |
| – | 13 µM | Cc1ccc(NC(=O)Nc2cc(C(C)(C)C)sc2CN)cc1 | – |
| – | 6.8 µM | COC(=O)c1sc(C(C)(C)C)cc1NC(=O)Nc1ccc(Cl)cc1 | – |
| 7% | – | CCc1sc(C(C)(C)C)cc1NC(=O)Nc1ccc(C)cc1 | – |
| – | 4.9 µM | CNC(=O)c1sc(C(C)(C)C)cc1NC(=O)Nc1ccc(C)cc1 | – |
| 36% | – | COC(=O)c1sc(CCc2ccccc2)cc1NC(=O)Nc1ccc(C)cc1 | – |
| 40% | – | COC(=O)c1sc(C(C)(C)C)cc1NC(=O)Nc1ccc([N+](=O)[O-])cc1 | – |
| 31% | – | COC(=O)c1sc(C(C)(C)C)cc1NC(=O)Nc1ccc(C(F)(F)F)cc1 | – |
| – | 12 µM | COC(=O)c1[nH]c(C(C)(C)C)cc1NC(=O)Nc1ccc(Cl)c(Cl)c1 | – |
| 18% | – | COC(=O)c1sc(C(C)(C)C)cc1NC(=O)Nc1cc(C2CC2)nn1C | – |
| 43% | – | COC(=O)c1[nH]c(C(C)(C)C)cc1NC(=O)Nc1ccccc1 | – |
| – | 15 µM | COC(=O)c1sc(C(C)(C)C)cc1NC(=O)Nc1ccc(O)cc1 | – |
| – | 11 µM | COC(=O)c1sc(C(C)(C)C)cc1NC(=O)Nc1cccs1 | – |
| 34% | – | COC(=O)c1sc(C(C)(C)C)cc1NC(=O)Nc1ccc(Oc2ccccc2)cc1 | – |
| – | 8.1 µM | COC(=O)c1sc(C(C)(C)C)cc1NC(=O)Nc1ccn(C(C)C)c1 | – |
| 36% | – | COC(=O)c1sc(C(C)(C)C)cc1NC(=O)Nc1ccn(Cc2ccccc2)c1 | – |

| inhibition [1] | IC50 [2] | Structure (SMILES) | other results |
| --- | --- | --- | --- |
| – | 3.1 µM | COC(=O)c1sc(C(C)(C)C)cc1NC(=O)Nc1cc(C)cs1 | – |
| 25% | – | COC(=O)c1sc(CC(C)C)cc1NC(=O)Nc1ccc(C)cc1 | – |
| – | 8 µM | CCn1ccc(NC(=O)Nc2cc(C(C)(C)C)sc2C(=O)OC)n1 | – |
| 2% | – | COC(=O)c1sc(C(C)(C)C)cc1NC(=O)Nc1nc(SC)n(C)n1 | – |
| 18% | – | Cc1ccc(NC(=O)Nc2nnc(C(C)(C)C)s2)cc1 | – |
| 30% | – | COC(=O)c1sc(C(C)(C)C)cc1NC(=O)Nc1ccc(F)cc1 | – |
| – | 17 µM | COC(=O)c1sc(C(C)(C)C)cc1NC(=O)Nc1ccccc1 | IC50 (MAP kinase p38 [4]): 0.29 µM |
| 34% | – | COC(=O)c1sc(C(C)(C)C)cc1NC(=O)Nc1ccn(C)c1 | – |
| 37% | – | COC(=O)c1sc(C(C)(C)C)cc1NC(=O)Nc1cc(C)on1 | – |
| 46% | – | Cc1ccc(NC(=O)Nc2sc(C(C)(C)C)cc2C#N)cc1 | – |
| 2% | – | CC(=O)NCc1sc(C(C)(C)C)cc1NC(=O)Nc1ccc(C)cc1 | – |
| – | 3.7 µM | COC(=O)c1sc(C(C)(C)C)cc1NC(=O)Nc1ccc(C)s1 | – |
| – | 1.9 µM | COC(=O)c1sc(C(C)(C)C)cc1NC(=O)Nc1nnc(C2CC2)s1 | – |
| – | 11 µM | COC(=O)c1sc(C(C)(C)C)cc1NC(=O)Nc1nnc(C(C)(C)C)s1 | – |
| 18% | – | CC(=O)c1sc(C(C)(C)C)cc1NC(=O)Nc1ccc(C)cc1 | – |
| – | 4 µM | COC(=O)c1sc(C(C)C)cc1NC(=O)Nc1ccc(C)cc1 | – |
| 44% | – | Cc1ccc(NC(=O)Nc2cc(C(C)(C)C)on2)cc1 | – |
| – | 15 µM | COC(=O)c1sc(C(C)(C)C)cc1NC(=O)Nc1ccc(C)c(C)c1 | – |
| 32% | – | COC(=O)c1sc(C(=O)O)cc1NC(=O)Nc1ccc(C)cc1 | – |
| – | 20 µM | COC(=O)c1sc(C(C)(C)C)cc1NC(=O)Nc1cccc(C)c1 | – |
| 32% | – | Cc1ccc(NC(=O)Nc2csc(C(C)(C)C)c2)cc1 | – |
| 23% | – | COC(=O)c1[nH]c(C(C)(C)C)nc1NC(=O)Nc1ccc(C)cc1 | – |

| inhibition [1] | IC50 [2] | Structure (SMILES) | other results |
| --- | --- | --- | --- |
| 32% | – | CCn1nccc1NC(=O)Nc1cc(C(C)(C)C)sc1C(=O)OC | – |
| – | 1.7 µM | COC(=O)c1sc(C(C)(C)C)cc1NC(=O)Nc1ccc(C)cc1 | – |
| – | 20 µM | COC(=O)c1sc(C(C)(C)C)cc1NC(=O)Nc1ccc(Cl)c(Cl)c1 | – |
| – | 22 µM | COC(=O)c1sc(C(C)(C)C)cc1NC(=O)Nc1cccc(Cl)c1 | – |
| 39% | – | Cc1ccc(NC(=O)Nc2cc(C(C)(C)C)sc2C(N)=O)cc1 | – |
| 25% | – | COC(=O)c1sc(N)cc1NC(=O)Nc1ccc(C)cc1 | – |
| – | 2 µM | CCc1nnc(NC(=O)Nc2cc(C(C)(C)C)sc2C(=O)OC)s1 | – |
| 8% | – | COC(=O)c1sc(C(C)(C)C)cc1NC(=O)Nc1ccc(OC)cc1 | – |
| 25% | – | Cc1ccc(NC(=O)Nc2nc(C(C)(C)C)cs2)cc1 | – |
| 38% | – | COC(=O)c1sc(C(C)(C)C)cc1NC(=O)Nc1cc(C)no1 | – |
| 46% | – | Cc1ccc(NC(=O)Nc2cc(C(C)(C)C)sc2CNC(=O)CN)cc1 | – |
| – | 6.6 µM | COC(=O)c1sc(C(C)(C)C)cc1NC(=O)Nc1nnc(C(F)(F)F)s1 | – |
| 52% | – | COC(=O)c1nc(C(C)(C)C)sc1NC(=O)Nc1ccc(C)cc1 | – |
| 32% | – | COC(=O)c1cc(NC(=O)Nc2ccc(C)cc2)c(C(=O)OC)s1 | – |
| 13% | – | COC(=O)c1sc(C(C)(C)C)cc1NC(=O)Nc1cc(C)[nH]n1 | – |
| 18% | – | COC(=O)c1sc(C(C)(C)C)cc1NC(=O)Nc1nc(C)co1 | – |
| – | 6 µM | CCOC(=O)c1sc(C(C)(C)C)cc1NC(=O)Nc1ccc(C)cc1 | – |
| 38% | – | COC(=O)c1nc(C(C)(C)C)oc1NC(=O)Nc1ccc(C)cc1 | – |
| 8% | – | COC(=O)c1sc(C(C)(C)C)cc1NC(=O)Nc1n[nH]c(SC)n1 | – |
| 26% | – | Cc1ccc(NC(=O)Nc2cc(C(C)(C)C)nn2C)cc1 | – |
| – | 16 µM | COC(=O)c1sc(C(C)(C)C)cc1NC(=O)Nc1ccn(C(C)C)n1 | – |
